In publication PMC6044901 (ACS Omega, 2018):

What was measured:
[1] = PK after sc injection in mice; type: in vivo; conditions: male, Crl:CD1 (ICR), mouse, plasma, 100 nmol/kg
Outline: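 Male ICR mice, 6 weeks old, n = 3, given a single sc injection: test compound at 100 or 300 nmol/kg, or liraglutide at 100 nmol/kg. Tail-vein plasma sampled at 0–144 h (0, 12, 24, 48, 72, 96, 120, 144 h) and stored at −80 °C. Active GLP-1 ELISA with a four-parameter logistic fit. Bioavailability from sc and iv dosing run in parallel.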

[2] = PK after iv injection in mice; type: in vivo; conditions: iv 1 mg/kg, GLP-1 ELISA, T1/2 elim unavailable
Outline: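 Male ICR mice, 6 weeks old, n = 3, given a single iv injection: 1 mg/kg as GLP-1 peptide-equivalent weight for screening, or 300 nmol/kg. Tail-vein blood taken at 0, 12, 24, 48, 72, 96, 120 and 144 h; plasma stored at −80 °C. Active GLP-1 ELISA with a four-parameter logistic standard curve. Half-life computed; mean of three measurements.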

[3] = iv; cited from earlier work
[4] = nonhuman primate; cited from earlier work

With `CCCCCCCCCCCCCCCC(=O)N[C@@H](CCC(=O)NCCCC[C@H](NC(=O)[C@H](C)NC(=O)[C@H](C)NC(=O)[C@H](CCC(N)=O)NC(=O)CNC(=O)[C@H](CCC(=O)O)NC(=O)[C@H](CC(C)C)NC(=O)[C@H](Cc1ccc(O)cc1)NC(=O)[C@H](CO)NC(=O)[C@H](CO)NC(=O)[C@@H](NC(=O)[C@H](CC(=O)O)NC(=O)[C@H](CO)NC(=O)[C@@H](NC(=O)[C@H](Cc1ccccc1)NC(=O)[C@@H](NC(=O)CNC(=O)[C@H](CCC(=O)O)NC(=O)[C@H](C)NC(=O)[C@@H](N)Cc1cnc[nH]1)[C@@H](C)O)[C@@H](C)O)C(C)C)C(=O)N[C@@H](CCC(=O)O)C(=O)N[C@@H](Cc1ccccc1)C(=O)N[C@H](C(=O)N[C@@H](C)C(=O)N[C@@H](Cc1c[nH]c2ccccc12)C(=O)N[C@@H](CC(C)C)C(=O)N[C@H](C(=O)N[C@@H](CCCNC(=N)N)C(=O)NCC(=O)N[C@@H](CCCNC(=N)N)C(=O)NCC(=O)O)C(C)C)[C@@H](C)CC)C(=O)O` [liraglutide, reference compound] the MRT [1] was 15.5 h and the “plasma immunoreactive GLP-1 level at 48 h after iv injection” value [2] was “below the detection limit”.

For Glucagon-like peptide-1 [GLP-1], the “half-life (T1/2 elim) injected intravenously” value [3] is given as no more than 2 min.

B1: 99 kDa HPN-conjugated G-CSF: 99 kDa heparosan-conjugated G-CSF, ref 39 (conjugate, UniProt P09919 31-207, looked up)
Granulocyte …: TPLGPASSLPQSFLLKCLEQVRKIQGDGAALQEKLVSECATYKLCHPEELVLLGHSLGIPWAPLSSCPSQALQLAGCLSQLHSGLFLYQGLLQALEGISPELGPTLDTLQLDVADFATTIWQQMEELGMAPALQPTQGAMPAFASAFQRRAGGVLVASHLQSFLEVSYRVLRHLAQP
modifications: 99 kDa heparosan conjugate
For B1, the T1/2 elim [4] is given as 190 h.
